Source: ChEMBL document CHEMBL4428067, “Drug Discovery against Psoriasis: Identification of a New Potent FMS-like Tyrosine Kinase 3 (FLT3) Inhibitor, 1-(4-((1H-Pyrazolo[3,4-d]pyrimidin-4-yl)oxy)-3-fluorophenyl)-3-(5-(tert-butyl)isoxazol-3-yl)urea, That Showed Potent Activity in a Psoriatic Animal Model” (J Med Chem, 2016)
Activity calls are given as the source filed them. No cut-off for these calls is given here.

How the values were obtained:
Mus musculus [1] = species: Mus musculus; assay: Antipsoriatic activity in K14-VEGF transgenic mouse model of psoriasis assessed as lower right quadrant FLT3+/CD11c+/B220+ pDC cells in psoriatic plaque lesion at 0.05% applied tropically over lesion for continuous 29 days by flow cytometric analysis (reference value: 0.52%); type: functional
Mus musculus [2] = species: Mus musculus; assay: Antipsoriatic activity in K14-VEGF transgenic mouse model of psoriasis assessed as lower left quadrant FLT3+/CD11c+/MHC-II+ mDC cells in psoriatic plaque lesion at 0.05% applied tropically over lesion for continuous 29 days by flow cytometric analysis (reference value: 0%)
BMDC = assay: Decrease in IFN-gamma level in Balb/c mouse BMDCs at 10 nM treated on day 9 post 9 days of FLT3L-stimulation measured after 12 hrs by ELISA; type: functional, cell-based
Summary of the method: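 BALB/c bone marrow cells were plated at 1×10^6/ml in RPMI-1640 with 10% FCS, 10^-4 M 2-ME, pyruvate, antibiotics and FLT3L for 9 days. On day 9, compound in DMSO or 0.1% DMSO was added. After 12 h, supernatant IFN-γ and IL-23 were measured by ELISA. Three independent experiments.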

Mus musculus [3] = species: Mus musculus; assay: Antipsoriatic activity in K14-VEGF transgenic mouse model of psoriasis assessed as lower left quadrant FLT3+/CD11c+/B220+ pDC cells in psoriatic plaque lesion at 0.05% applied tropically over lesion for continuous 29 days by flow cytometric analysis (reference value: 63.7%)
[4] = target: T1, Receptor-type tyrosine-protein kinase FLT3 (Mus musculus) (UniProt Q00342); assay: Inhibition of FLT3 in mouse BMDCs assessed as suppression of STAT5 phosphorylation at 10 and 100 nM treated on day 9 post 9 days of FLT3L-stimulation measured after 1 hr by Western blot analysis
T1 sequence (whole entry): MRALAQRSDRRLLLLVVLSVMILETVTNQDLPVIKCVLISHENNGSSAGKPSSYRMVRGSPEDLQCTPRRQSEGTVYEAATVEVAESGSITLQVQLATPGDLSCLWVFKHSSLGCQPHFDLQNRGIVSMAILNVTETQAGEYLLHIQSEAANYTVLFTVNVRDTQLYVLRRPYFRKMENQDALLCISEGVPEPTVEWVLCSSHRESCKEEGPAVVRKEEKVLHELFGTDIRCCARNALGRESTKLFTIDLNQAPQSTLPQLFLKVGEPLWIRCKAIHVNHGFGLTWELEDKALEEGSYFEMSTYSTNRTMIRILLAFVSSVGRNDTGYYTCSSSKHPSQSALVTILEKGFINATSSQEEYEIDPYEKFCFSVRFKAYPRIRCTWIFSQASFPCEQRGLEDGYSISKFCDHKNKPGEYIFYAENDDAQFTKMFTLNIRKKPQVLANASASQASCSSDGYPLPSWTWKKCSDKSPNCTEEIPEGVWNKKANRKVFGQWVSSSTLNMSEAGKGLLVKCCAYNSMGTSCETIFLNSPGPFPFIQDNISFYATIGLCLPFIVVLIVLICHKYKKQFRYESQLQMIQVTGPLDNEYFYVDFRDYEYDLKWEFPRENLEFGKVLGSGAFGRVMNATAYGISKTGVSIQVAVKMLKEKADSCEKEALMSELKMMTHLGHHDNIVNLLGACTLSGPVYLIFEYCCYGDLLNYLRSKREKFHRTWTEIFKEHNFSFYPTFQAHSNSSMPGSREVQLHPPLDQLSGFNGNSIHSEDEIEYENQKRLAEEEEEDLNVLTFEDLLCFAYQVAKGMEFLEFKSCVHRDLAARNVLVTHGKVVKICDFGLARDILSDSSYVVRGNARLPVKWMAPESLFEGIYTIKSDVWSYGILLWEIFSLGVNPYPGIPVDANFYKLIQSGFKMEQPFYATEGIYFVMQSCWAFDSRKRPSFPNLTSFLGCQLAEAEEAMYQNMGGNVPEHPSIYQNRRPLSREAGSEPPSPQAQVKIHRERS
Summary of the method: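 Bone marrow cells were cultured 9 days with FLT3L in supplemented RPMI-1640, then exposed to compound or 0.1% DMSO for 1 h on day 9. Whole cells were lysed and immunoblotted with rabbit antibodies to STAT3, STAT5, pSTAT3 and pSTAT5. Three independent experiments.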

Mus musculus [5] = species: Mus musculus; assay: Downregulation of IL17 expression in K14-VEGF transgenic mouse model of psoriasis at 0.05% applied tropically over lesion for 29 days by ELISA; type: functional, organism-based
Summary of the method: (§1)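 K14-VEGF mice were treated for 29 days with 0.05% cream or vehicle, n=3 each. At termination, blood was held at 4 °C for 12 h and then centrifuged. Plasma IFN-γ and IL-17 were measured by ELISA, mean ± SD.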

Mus musculus [6] = species: Mus musculus; assay: Downregulation of IFN-gamma expression in K14-VEGF transgenic mouse model of psoriasis at 0.05% applied tropically over lesion for 29 days by ELISA; type: functional, organism-based; summary of the method: as §1
Mus musculus [7] = species: Mus musculus; assay: Antipsoriatic activity in K14-VEGF transgenic mouse model of psoriasis assessed as decrease in DC cells expressing FLT3 and CD11c in psoriatic lesion at 0.05% applied tropically over lesion for continuous 29 days by flow cytometric analysis relative to control; type: functional
Mus musculus [8] = species: Mus musculus; assay: Antipsoriatic activity in K14-VEGF transgenic mouse model of psoriasis assessed as decrease in STAT3 phosphorylation in psoriatic lesion at 0.05% applied tropically over lesion for continuous 29 days by immunohistochemical analysis relative to vehicle control; type: functional; parameters: scale not given: the % may be the effect or the level left
Summary of the method: (§2)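 K14-VEGF mice were treated topically with 0.05% cream or vehicle for 29 days, n=3 per group. Ear skin was paraffin-embedded, cut into 4-µm sections and immunostained. Staining was quantified in 5 random fields, reported as mean ± SD.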

Mus musculus [9] = species: Mus musculus; assay: Antipsoriatic activity in K14-VEGF transgenic mouse model of psoriasis assessed as lower left quadrant FLT3+/CD11c+/MHC-II+ mDC cells in psoriatic plaque lesion at 0.05% applied tropically over lesion for continuous 29 days by flow cytometric analysis (reference value: 35.2%)
Mus musculus [10] = species: Mus musculus; assay: Antipsoriatic activity in K14-VEGF transgenic mouse model of psoriasis assessed as decrease in CD31 expression in psoriatic lesion at 0.05% applied tropically over lesion for continuous 29 days by immunohistochemical analysis relative to vehicle control; type: functional; parameters: scale not given: the % may be the effect or the level left; summary of the method: as §2
Mus musculus [11] = species: Mus musculus; assay: Antipsoriatic activity in K14-VEGF transgenic mouse model of psoriasis assessed as lower left quadrant FLT3+/CD11c+/MHC-II+ mDC cells in psoriatic plaque lesion at 0.05% applied tropically over lesion for continuous 29 days by flow cytometric analysis (reference value: 1.09%)

CC(C)(C)c1cc(NC(=O)Nc2ccc(Oc3ncnc4[nH]ncc34)c(F)c2)no1
Activity (Mus musculus [1]): 0% | Activity (Mus musculus [2]): 0% | inhibition (BMDC): Active | Activity (Mus musculus [3]): 89.9% | inhibition [4]: Active | Activity (Mus musculus [5]): Active | Activity (Mus musculus [6]): Active | inhibition (INH) (Mus musculus [7]): 69.6% | Activity (Mus musculus [8]): 64% | Activity (Mus musculus [9]): 8.58% | Activity (Mus musculus [10]): 94% | Activity (Mus musculus [11]): 1.54%
